From PubChem
Most compounds without a hit are left out; they make up all but 2.4% or so of the library.
NPY-Y2 PAM-ag = NPY-Y2 potentiators or agonists, primary screen, cell-based. 220,000 compounds, 0.45% hits. cells expressing NPY-Y2, potentiator/agonist read-out. Neuropeptide Y receptor type 2 (Homo sapiens), P49146. activation, % at 3.6 µM; in the data active = activation above about 27%;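 note: cells stimulated with NPY near EC25 plus isoproterenol at EC100; 0% = vehicle plus submaximal agonist and 100% = vehicle plus saturating agonist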
S1P4 agonist = S1P4 receptor agonists, primary screen, cell-based; activation, % at 4.98 µM; 220,000 compounds, 0.35% hits; Sphingosine 1-phosphate receptor 4 (Homo sapiens), O95977; S1P4-expressing cell line, agonist reporter assay; in the data active = activation above about 11%;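 note: 0% = DMSO vehicle and 100% = reference agonist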
S1P4 antag = S1P4 receptor antagonists, primary screen, cell-based | Sphingosine 1-phosphate receptor 4 (Homo sapiens), O95977 | S1P4-expressing cells, antagonist mode, reporter read-out | inhibition, % at 4.98 µM | 220,000 compounds, 0.26% hits; in the data active = inhibition above about 29%;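 note: 0% = wells stimulated with agonist and 100% = vehicle wells without agonist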
NPY Y1 blocker = NPY-Y1 receptor antagonists, primary screen, cell-based | Neuropeptide Y receptor type 1 (Homo sapiens), P25929 | HEK293-CNG Y1 cells, membrane potential fluorescence; NPY at EC95, then isoproterenol | inhibition, % at 3.6 µM | 200,000 compounds, 1% hits | AID 1040, 2008;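 active = inhibition above the campaign mean inhibition of all tested compounds plus 3 SD, cut at about 20% in these data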;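 note: 0% = DMSO wells given NPY plus isoproterenol and 100% = isoproterenol alone without NPY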
Target sequence (P25929 whole entry, looked up): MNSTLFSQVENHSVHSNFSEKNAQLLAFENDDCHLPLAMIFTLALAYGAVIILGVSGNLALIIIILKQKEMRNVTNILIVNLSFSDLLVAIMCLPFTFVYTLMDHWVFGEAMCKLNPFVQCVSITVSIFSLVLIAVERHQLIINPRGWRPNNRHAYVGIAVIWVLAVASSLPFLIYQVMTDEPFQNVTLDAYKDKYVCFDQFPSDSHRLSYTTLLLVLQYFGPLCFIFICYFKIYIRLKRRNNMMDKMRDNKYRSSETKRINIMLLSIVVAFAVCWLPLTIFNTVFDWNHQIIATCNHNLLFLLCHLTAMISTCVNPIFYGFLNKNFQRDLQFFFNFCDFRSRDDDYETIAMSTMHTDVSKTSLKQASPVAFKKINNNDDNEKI
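Assay system: HEK293 Y1/CNG channel cell line; Doses: single compound dose of 3.6 µM, 0.4% DMSO; Timing: dye 3 h, compound 60 min room temperature, stimulation 45 min; Technique: Membrane-potential fluorescent dye readout; Measure: % inhibition of NPY effect.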
NPY Y2 blocker = NPY-Y2 receptor antagonists, primary screen, cell-based. 140,000 compounds, 0.99% hits. inhibition, % at 2.7 µM. NPY-Y2 expressing cells, antagonist mode; in the data active = inhibition above about 17%;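 note: 0% = vehicle with agonist challenge and 100% = reference antagonist with challenge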
NPY1 pot ag = NPY-Y1 receptor potentiators or agonists, primary screen, cell-based. Neuropeptide Y receptor type 1 (Homo sapiens), P25929. AID 1304, 2008. 220,000 compounds, 0.37% hits. NPY-Y1 expressing cells, potentiator/agonist activation. activation, % at 3.6 µM; in the data active = activation above about 33%, passing the limit was not always enough;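 note: cells stimulated with NPY at EC10 then isoproterenol at EC100; 0% = low agonist plus stimulus and 100% = saturating agonist plus stimulus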
Active calls of the source: *; ! = repeats disagree.

What do the screens show for `Cc1cc(NC(=O)CSc2nc3cc(C(=O)NCCCOC(C)C)ccc3c(=O)n2Cc2ccco2)no1`?
NPY-Y2 PAM-ag: -9; S1P4 agonist: -2; S1P4 antag: 3; NPY Y1 blocker: 0; NPY1 pot ag: -5

What do the screens show for `CCOc1ccc2nc(NS(=O)(=O)Cc3ccccc3)sc2c1`?
NPY-Y2 PAM-ag: -36; S1P4 agonist: 1; S1P4 antag: 14; NPY Y1 blocker: 23*; NPY Y2 blocker: 20*; NPY1 pot ag: -35

How did CCOc1ccccc1Nc1nnc(SCC(=O)Nc2cccc(S(=O)(=O)NC3=NCCCCC3)c2)s1 do in these assays?
NPY-Y2 PAM-ag: 8; S1P4 agonist: 2; S1P4 antag: -21; NPY Y1 blocker: -4; NPY Y2 blocker: 1; NPY1 pot ag: -26

Results for CCOC(=O)C1(Cc2cccc(OC)c2)CCN(Cc2cccc3c2OCO3)CC1 ?
NPY-Y2 PAM-ag: -32; S1P4 agonist: 0; S1P4 antag: -12; NPY Y1 blocker: 21*; NPY1 pot ag: -9

Results for Cc1ccc(C2CC(c3cccs3)n3nc(N)nc3N2)cc1 (centres undefined) ?
NPY-Y2 PAM-ag: 12; S1P4 agonist: 0; S1P4 antag: 11; NPY Y1 blocker: 22*; NPY Y2 blocker: 0; NPY1 pot ag: 2

What do the screens show for `Cc1cc2c(cc(C(=O)N3CCC(C(=O)N4CCCC4)CC3)n2Cc2c(F)cccc2Cl)o1`?
NPY-Y2 PAM-ag: -13; S1P4 agonist: -1; S1P4 antag: -1; NPY Y1 blocker: 26*; NPY Y2 blocker: 21*; NPY1 pot ag: -2

How did Cc1ccccc1-c1nc(CN2CCC(C(=O)NCCCN3CCCC3)CC2)c(C)o1 do in these assays?
NPY-Y2 PAM-ag: 4; S1P4 agonist: 1; S1P4 antag: 3; NPY Y1 blocker: 6; NPY Y2 blocker: 3; NPY1 pot ag: -23

How did N/C(Cc1ccccc1)=N\OC(=O)c1cccc2ccccc12 do in these assays?
NPY-Y2 PAM-ag: -7; S1P4 agonist: 0; S1P4 antag: -3; NPY Y1 blocker: 7; NPY Y2 blocker: 5; NPY1 pot ag: -10

Results for Cc1cccc(NC(=O)COC(=O)Cc2cccc(C(F)(F)F)c2)c1C ?
NPY-Y2 PAM-ag: 2; S1P4 agonist: 2; S1P4 antag: -13; NPY Y1 blocker: 3; NPY Y2 blocker: 1; NPY1 pot ag: -9

Results for CC(=O)c1cccc(NC(=O)CN(C)Cc2ccc(OC(F)F)cc2)c1 ?
NPY-Y2 PAM-ag: -10; S1P4 agonist: -1; S1P4 antag: -16; NPY1 pot ag: -11

What do the screens show for `Cc1ccc2[nH]c(O)c(N=NC(=O)C(C)n3cnc4ccccc4c3=O)c2c1` (centres undefined)?
NPY-Y2 PAM-ag: 3; S1P4 agonist: 1; S1P4 antag: -11; NPY Y1 blocker: 1; NPY Y2 blocker: 2; NPY1 pot ag: 3

Results for CC1=[N+](C)c2ccc3ccccc3c2C1(C)C ?
NPY-Y2 PAM-ag: -32; S1P4 agonist: 3; S1P4 antag: 13; NPY Y1 blocker: 27*; NPY Y2 blocker: 22*; NPY1 pot ag: -71

How did CC(C)NCC(O)Cn1c2c(c3ccccc31)CCc1c-2cnn1-c1ccccc1 (centres undefined) do in these assays?
NPY-Y2 PAM-ag: 43*; S1P4 agonist: -3; S1P4 antag: 1; NPY Y1 blocker: -6; NPY Y2 blocker: 1; NPY1 pot ag: 50*

Results for COC(=O)[C@H]1C[C@@H]1[C@H](NC(=O)c1cnccn1)c1ccccc1 ?
NPY-Y2 PAM-ag: 84*; S1P4 agonist: 2; S1P4 antag: -4; NPY Y1 blocker: 2; NPY Y2 blocker: 1; NPY1 pot ag: 23

How did CC(C)CN1CCN(Cc2cc(F)ccc2-n2cccn2)CC1CCO (centres undefined) do in these assays?
NPY-Y2 PAM-ag: -3; S1P4 agonist: 1; S1P4 antag: -1; NPY Y1 blocker: 22*; NPY1 pot ag: -11

How did Cc1ccc(NC(=O)/C(C#N)=N/Nc2ccc(C(=O)O)cc2)c(C)c1 do in these assays?
NPY-Y2 PAM-ag: -24; S1P4 agonist: -1; S1P4 antag: 14; NPY1 pot ag: 26

Results for C=CCN1CC2(c3ccccc3)CN(CC=C)CC(c3ccccc3)(C1)C2=O ?
NPY-Y2 PAM-ag: -27; S1P4 agonist: 2; S1P4 antag: -3; NPY Y1 blocker: 7; NPY1 pot ag: 9
